# Only a selection was taken, and hits are over-represented in it overall.
# IDH1 mut inh: blocks human IDH1 R132H reductase activity | inhibition, % at 10 µM | hit rate 0.18% among 70,000 | diaphorase/resazurin fluorescence, 60 min; in the data active means inhibition above about 34%; inconclusive means no clear call, values can overlap the other calls; inactive means below about 11%;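 further: 0% = DMSO and 100% = no enzyme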
# Target sequence (O75874 whole entry R132H): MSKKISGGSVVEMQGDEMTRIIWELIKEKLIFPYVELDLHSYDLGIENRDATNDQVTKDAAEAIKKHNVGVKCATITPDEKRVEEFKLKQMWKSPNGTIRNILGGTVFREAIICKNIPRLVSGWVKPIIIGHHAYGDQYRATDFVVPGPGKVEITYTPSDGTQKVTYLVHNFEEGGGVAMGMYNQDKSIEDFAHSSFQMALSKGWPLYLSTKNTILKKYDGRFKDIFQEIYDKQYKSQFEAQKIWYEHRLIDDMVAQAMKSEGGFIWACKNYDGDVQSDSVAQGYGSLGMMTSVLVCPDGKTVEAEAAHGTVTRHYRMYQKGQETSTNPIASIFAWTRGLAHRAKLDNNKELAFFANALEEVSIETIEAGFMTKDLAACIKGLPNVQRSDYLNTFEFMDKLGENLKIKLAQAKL
# T cruzi growth-1: T. cruzi proliferation inhibition | T. cruzi beta-gal in NIH3T3, GalScreen luminescence, 90 h | inhibition, % at 8.34 µM | hit rate 5.9% among 77,000;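 active means mean inhibition above about 93%, with at least 55% of replicates each passing it, limit read from the data, passing the limit was not always enough; inconclusive means only one of those two conditions holds; inactive means neither condition holds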
# KDM4C inh: inhibitors of human demethylase GASC-1 KDM4C; GST-KDM4C 2-372, H3K9me3 peptide, LANCE TR-FRET; AID 720574; inhibition, % at 12.5 µM; hit rate 0.15% among 96,000;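 active means mean replicate inhibition above about 25%, with at least 55% of replicates also reaching it, limit read from the data, passing the limit was not always enough; inconclusive means only one of those two conditions met; inactive means neither condition met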
#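 System – N-terminal GST-fused human GASC-1 (KDM4C) fragment, residues 2-372 · Input – enzyme final amount 10 nM · Technique – LANCE TR-FRET, Eu antibody, ULight-streptavidin, EDTA, ex 340 nm, em 618/671 nm · Medium – HEPES buffer, pH 7.5, plus ascorbate · Incubation – enzyme reaction 30 min, then detection 60 min, both room temperature · Reagent – H3K9me3 peptide with Fe(II)/2OG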
# T cruzi growth-2: blocks T. cruzi growth in NIH3T3 host cells; hit rate 72% among 5,600; inhibition, % at 8.35 µM; shares compounds with T cruzi growth-1; AID 651739; T. cruzi beta-gal in NIH3T3, GalScreen luminescence, 90 h;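 active means mean replicate inhibition above about 95% and at least 55% of replicates individually reaching it, limit read from the data; inconclusive means only one of the two criteria is met; inactive means neither criterion is met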
# T cruzi growth-3: blocks T. cruzi growth in NIH3T3 host cells | shares compounds with T cruzi growth-1 | T. cruzi beta-gal in NIH3T3, GalScreen luminescence, 90 h | inhibition, % at 2.09 µM | hit rate 21% among 5,600 | AID 651740;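 active means mean inhibition above about 95%, with at least 55% of replicates also reaching it, limit read from the data; inconclusive means meets just one of the two conditions; inactive means meets neither condition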;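 further: plate controls were neutral control median for no effect and positive control median for full effect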
# 3T3 cytotox: kills mouse NIH/3T3 fibroblasts | shares compounds with T cruzi growth-1 | NIH/3T3 viability, CellTiter-Glo ATP luminescence, 90 h | cytotoxicity (signal decrease), % at 8.35 µM | hit rate 14% among 5,600 | AID 651742;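 active means mean signal decrease across replicates above about 35% based on untreated-well scatter, with enough replicates individually passing, limit read from the data; inconclusive means no rule stated though some were filed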;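 further: 0% = median of neutral control wells and 100% = median of positive control wells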
# 3T3 cytotox 2: kills mouse NIH/3T3 fibroblasts; shares compounds with T cruzi growth-1; NIH/3T3 viability, CellTiter-Glo ATP luminescence, 90 h; inhibition, % at 24.9 µM; hit rate 56% among 5,600;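 active means mean loss of cell viability signal at or above a set limit, and enough replicates individually reaching it; inconclusive means meets only the mean limit or only the replicate share; inactive means meets neither condition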;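 further: 0% = median of neutral control wells and 100% = median of positive control wells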
# An asterisk follows results filed as active; ? = inconclusive; nt = not tested or not shown.
SMILES,IDH1 mut inh,T cruzi growth-1,KDM4C inh,T cruzi growth-2,T cruzi growth-3,3T3 cytotox,3T3 cytotox 2
COCC(=O)N(C)C[C@@H]1Oc2ncc(C#CC3(O)CCCC3)cc2C(=O)N([C@H](C)CO)C[C@@H]1C,0,6,3,nt,nt,nt,nt
COc1ccc(NC(=O)Nc2ccc3c(c2)C(=O)N([C@H](C)CO)C[C@H](C)[C@@H](CN(C)Cc2ccc(Cl)c(Cl)c2)OCCCC[C@@H](C)O3)cc1,1,122*,nt,113*,100*,2,9
C/C=C/c1ccc2c(c1)O[C@@H](CN(C)Cc1cccnc1)[C@H](C)CN([C@H](C)CO)S2(=O)=O,27,107*,0,92,64,52*,65*
C[C@H]1CN([C@@H](C)CO)C(=O)Cc2cc(NC(=O)c3ccncc3)ccc2O[C@H]1CN(C)C(=O)NC1CCCCC1,5,43,-1,nt,nt,nt,nt
COc1ccc(S(=O)(=O)N(C)CC(=O)O)cc1,0,nt,nt,nt,nt,nt,nt
CCS(=O)(=O)N1CCC2(CC1)CN(Cc1ccccc1F)[C@H](CO)c1c2c2ccc(OC)cc2n1C,nt,nt,0,nt,nt,nt,nt
C[C@@H]1CN([C@H](C)CO)S(=O)(=O)c2ccc(-c3ccccc3F)cc2O[C@H]1CN(C)S(C)(=O)=O,-2,-24,0,nt,nt,nt,nt
N#Cc1cccc(-c2ccc3c(c2)[C@H]2[C@H](CCN2S(=O)(=O)c2ccccc2)[C@H](CO)N3)c1,nt,95,-1,nt,nt,nt,nt
C[C@H]1CCCCO[C@@H](CN(C)CC2CCCCC2)[C@@H](C)CN([C@@H](C)CO)C(=O)c2cc(NC(=O)Nc3ccc(F)cc3)ccc2O1,0,125*,1,101*,120*,60*,103*
C[C@H]1CCCCO[C@@H](CN(C)S(=O)(=O)c2ccc(F)cc2)[C@@H](C)CN([C@@H](C)CO)C(=O)c2cc(NS(=O)(=O)c3ccc(Cl)cc3)ccc2O1,-2,100*,0,104*,?,-10,-6
C[C@@H]1CCCCO[C@H](CN(C)C(=O)Nc2ccc3c(c2)OCO3)[C@H](C)CN([C@@H](C)CO)C(=O)c2cc(NC(=O)CCC(F)(F)F)ccc2O1,nt,79,0,nt,nt,nt,nt
O=C([C@@H]1[C@@H](CO)[C@@H]2Cn3c(ccc(-c4ccncc4)c3=O)[C@H]1N2CCC(F)(F)F)N1CCCCC1,nt,-52,-1,nt,nt,nt,nt
COc1ccc(S(=O)(=O)N(C)C[C@H]2OCCCC[C@@H](C)Oc3ccc(NC(=O)C4CCCCC4)cc3C(=O)N([C@H](C)CO)C[C@@H]2C)cc1,nt,37,-1,nt,nt,nt,nt
C[C@@H]1CCCCO[C@@H](CN(C)C(=O)Nc2ccc(C(F)(F)F)cc2)[C@@H](C)CN([C@H](C)CO)C(=O)c2cc(NC(=O)c3ccccc3)ccc2O1,0,71,-1,nt,nt,nt,nt
CC(C)CC#Cc1ccc2c(c1)O[C@H](CN(C)Cc1ccccn1)[C@H](C)CN([C@@H](C)CO)S2(=O)=O,0,126*,8,100*,52,22,104*
COc1ccccc1-c1ccc2c(c1)O[C@H](CN(C)S(=O)(=O)c1ccc(C)cc1)[C@H](C)CN([C@H](C)CO)S2(=O)=O,0,120*,0,100*,?,18,53*
N#C[C@H]1[C@@H](c2ccc(C3=CCCCC3)cc2)[C@H](CO)N1C(=O)NC1CCCCC1,nt,100*,2,105*,83,41*,54*
O=C(C[C@@H]1CC[C@@H]2[C@H](COC[C@@H](O)CN2S(=O)(=O)c2ccc(F)cc2)O1)NCC1CC1,nt,16,0,nt,nt,nt,nt
Cc1noc(C)c1S(=O)(=O)Nc1ccc2c(c1)C(=O)N([C@@H](C)CO)C[C@@H](C)[C@H](CN(C)Cc1ccc3c(c1)OCO3)OCCCC[C@H](C)O2,nt,61,0,nt,nt,nt,nt
C/C=C/c1ccc2c(c1)O[C@@H](CN(C)Cc1ccncc1)[C@@H](C)CN([C@@H](C)CO)S2(=O)=O,2,109*,1,96*,101*,33,29*
CCCC#Cc1ccc2c(c1)O[C@H](CN(C)Cc1cccnc1)[C@H](C)CN([C@H](C)CO)S2(=O)=O,6,115*,1,106*,74,53*,31*
C[C@@H]1CN([C@@H](C)CO)C(=O)c2cc(NC(=O)c3ccncc3)ccc2O[C@@H](C)CCCCO[C@@H]1CN(C)Cc1ccc2c(c1)OCO2,nt,29,0,nt,nt,nt,nt
O=C(C[C@@H]1C=C[C@@H](NC(=O)Nc2ccc(F)cc2)[C@H](CO)O1)NCCN1CCCC1,0,-4,-2,nt,nt,nt,nt
CN(C)CC(=O)N1[C@H](C#N)[C@@H](c2ccc(C#CC3CCCCC3)cc2)[C@H]1CO,0,109*,0,107*,73,1,102*
COc1ccccc1NC(=O)N1CCCCN2[C@@H](CO)[C@@H](c3ccc(-c4ccc(C)cc4)cc3)[C@@H]2C1,nt,94,12,nt,nt,nt,nt
SMILES,IDH1 mut inh,T cruzi growth-1,KDM4C inh,T cruzi growth-2,T cruzi growth-3,3T3 cytotox,3T3 cytotox 2
CNC[C@@H]1Oc2cc(C#Cc3ccccc3OC)ccc2S(=O)(=O)N([C@@H](C)CO)C[C@H]1C,0,105*,-3,104*,84,10,104*
C[C@@H]1CN([C@H](C)CO)C(=O)c2cc(NC(=O)Cc3ccccc3)ccc2O[C@@H]1CN(C)Cc1ccncc1,1,40,1,nt,nt,nt,nt
COc1ccc(NC(=O)N(C)C[C@@H]2OCCCC[C@@H](C)Oc3ccc(NC(=O)Nc4ccc(C(F)(F)F)cc4)cc3C(=O)N([C@@H](C)CO)C[C@@H]2C)cc1,1,nt,1,nt,nt,nt,nt
COc1ccccc1CN1[C@@H]2c3ccc(C4=CCCC4)c(=O)n3C[C@H]1[C@H](CO)[C@H]2C(=O)N(C)C,nt,142*,3,74,12,7,38*
Cc1cccc(NC(=O)c2cc(NC(=O)C3CCCCC3C(=O)O)ccc2N2CCOCC2)c1 (configuration not stated),0,nt,nt,nt,nt,nt,nt
C/C=C/c1ccc2c(c1)O[C@H](CN(C)Cc1ccncc1)[C@H](C)CN([C@H](C)CO)S2(=O)=O,4,71,3,nt,nt,nt,nt
O=C(C[C@H]1CC[C@H](NC(=O)C2CCOCC2)[C@H](CO)O1)Nc1ccc(-c2ccccc2)cc1,0,-27,-1,nt,nt,nt,nt
COc1ccc(CN(C)C[C@H]2Oc3c(NC(=O)c4ccncc4)cccc3C(=O)N([C@@H](C)CO)C[C@@H]2C)cc1,-1,100*,13,95,80,12,37*
N#C[C@H]1[C@@H](c2ccc(C#CC3CCCCC3)cc2)[C@@H](CO)N1S(=O)(=O)c1ccccc1,0,88,-4,nt,nt,nt,nt
C[C@H](O)C#Cc1ccc2c(c1)O[C@H](CN(C)Cc1ccncc1)[C@H](C)CN([C@H](C)CO)S2(=O)=O,nt,61,-1,nt,nt,nt,nt

# Source: PubChem
